Data set [1] can be described thus: folding enthalpy; higher = less favourable; fluorescence melt of hairpins on a sequencing array, two-state fit. Particulars: sodium 0.088 M. The gist of the method:
(§1)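 Melting temperature and folding enthalpy were derived from bootstrapped two-state fits. The fitted temperatures were raised by 9.35 °C to agree with UV melts, and four replicates were combined by inverse variance. The underlying data were Cy3 fluorescence images of library hairpins, with annealed Cy3 and quencher oligos, on a sequenced MiSeq flow cell in 50 mM Na-HEPES pH 8.0, 25 mM NaCl, taken in 2.5 °C steps up to 60 °C, normalised to pre-quench Cy3 and to control constructs.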

Data set [2] in a line: melting temperature; fluorescence melt of hairpins on a sequencing array, two-state fit, raised by 9.35 °C to match UV melts. Particulars: sodium 0.088 M. The gist of the method:
as §1

Among the data in the array DNA melting data of Ke et al. (doi:10.1101/2024.01.08.574731) are folding enthalpy and Tm values, retold here.

On to GCTCAGCGAAAGCTCCGC ((..(((....)))..)), for which the folding enthalpy in data set [1] is -8.07 kcal/mol. Also, in data set [2], the Tm was 22.4 °C.
The like results for GCTCAGCGAAAGCTGTGC ((.((((....)))).)) were, in that order, -21.5 kcal/mol and 64.2 °C.
The like results for GCTCATCGAAAGATTAGC (((.(((....))).))) were, in that order, -34.5 kcal/mol and 42.8 °C.
For the sequence GCTCCACCGAAAGGTAGC (((..(((....)))))), in data set [1], the folding enthalpy is -17.2 kcal/mol. The Tm in data set [2] worked out at 33.9 °C.
The like results for GCTCCACGAAAGTGTAGC (((.(((....))).))) were, in that order, -28.9 kcal/mol and 49.2 °C.
With GCTCCAGGAAACCGGAGC (((((.(....).))))), in data set [1], the folding enthalpy was -40.5 kcal/mol. In data set [2], the Tm was determined as 54.3 °C.
The like results for GCTCCAGGAAACTGAAGC (((.(((....))).))) were, in that order, -32.5 kcal/mol and 38.6 °C.
For GCTCCCCCGAAAGGGAGC (((..(((....)))))) the same measures were -29.4 kcal/mol and 66.1 °C.
The like results for GCTCCCGAAAGGGAGAGC ((((((....)))..))) were, in that order, -11.8 kcal/mol and 65.8 °C.
Consider GCTCCCGAAAGGGCAAGC ((((((....)))..))), for which, in data set [1], the folding enthalpy is -15.9 kcal/mol. For the same sequence, the Tm in data set [2] was found to be 42.2 °C.
With GCTCCCGAAAGGGTGAGC ((((((....)))..))), the folding enthalpy in data set [1] is -16.7 kcal/mol. In data set [2], the Tm is 48.8 °C.
The like results for GCTCCCGGAAACAGGAGC (((((.(....).))))) were, in that order, -34.3 kcal/mol and 49.5 °C.
The like results for GCTCCCGGAAACGGGGGC ((.((((....)))).)) were, in that order, -26.7 kcal/mol and 68.5 °C.
The like results for GCTCCGCCGAAAGGCAGC (((..(((....)))))) were, in that order, -9.89 kcal/mol and 35.1 °C.
Regarding GCTCCGCGAAAGCAGCGC ((.(.((....)).).)), in data set [1], the folding enthalpy was -17.1 kcal/mol. Also, in data set [2], the Tm worked out at 43.7 °C.
The like results for GCTCCGCGAAAGCCCAGC (((..((....))..))) were, in that order, -5.26 kcal/mol and 23.2 °C.
The like results for GCTCCGCGAAAGCCGGGC ((.(.((....)).).)) were, in that order, -16.4 kcal/mol and 50 °C.
The like results for GCTCCGCGAAAGCGAAGC (((.(((....))).))) were, in that order, -29 kcal/mol and 56.4 °C.
Regarding GCTCCGCGAAAGCGACGC ((..(((....)))..)), the folding enthalpy in data set [1] was -18.4 kcal/mol. The Tm in data set [2] is 42.6 °C.
The like results for GCTCCGCGAAAGCGCTGC ((..(((....)))..)) were, in that order, -12.3 kcal/mol and 37.4 °C.
The like results for GCTCCGTCGAAAGACAGC (((..(((....)))))) were, in that order, -15 kcal/mol and 32.4 °C.
For GCTCCTGGAAACAAGAGC ((((.((....)).)))) the same measures were -27.9 kcal/mol and 34.8 °C.
For the sequence GCTCCTGGAAACAGAAGC (((.(((....))).))), the folding enthalpy in data set [1] was -28.5 kcal/mol. Moreover, in data set [2], the Tm came to 39.9 °C.
In the case of GCTCCTGGAAACGGGAGC (((((.(....).))))), the folding enthalpy in data set [1] was -41.1 kcal/mol. In data set [2], the Tm was 59.5 °C.
For GCTCGACGAAAGTCCAGC (((.(((....))).))) the same measures were -24.1 kcal/mol and 44.6 °C.
For GCTCGCCGAAAGGCAAGC (((.(((....))).))) the same measures were -29.1 kcal/mol and 54.7 °C.
On to GCTCGCGAAAGCGAAAGC ((((((....)))..))), for which, in data set [1], the folding enthalpy was -14.4 kcal/mol. Besides, the Tm in data set [2] worked out at 54.3 °C.
As to GCTCGCGAAAGCGACAGC ((((((....)))..))), the folding enthalpy in data set [1] is -10.7 kcal/mol. In addition, the Tm in data set [2] turned out to be 47.5 °C.
For GCTCGCGAAAGCGCAAGC ((((((....)))..))) the same measures were -12.4 kcal/mol and 48.5 °C.
For GCTCGCGAAAGCGCCAGC ((((((....)))..))) the same measures were -8.57 kcal/mol and 42.1 °C.
Turning to GCTCGCGAAAGCGGGAGC ((((((....)))..))), the folding enthalpy in data set [1] is -15.7 kcal/mol. In data set [2], the Tm came to 55.1 °C.
The like results for GCTCGCGAAAGCGTGAGC ((((((....)))..))) were, in that order, -18 kcal/mol and 53.4 °C.
The like results for GCTCGCGGAAACACGAGC (((((.(....).))))) were, in that order, -44.6 kcal/mol and 55.2 °C.
Take GCTCGGCGAAAGCCACGC ((..(((....)))..)): the folding enthalpy in data set [1] is -11.5 kcal/mol. The Tm in data set [2] is 43.3 °C.
With GCTCGGCGAAAGCCCAGC (((.(((....))).))), the folding enthalpy in data set [1] is -42.5 kcal/mol. In addition, the Tm in data set [2] was determined as 44.2 °C.
The like results for GCTCGGCGAAAGCCGCGC ((.((((....)))).)) were, in that order, -18.5 kcal/mol and 65.1 °C.
The like results for GCTCGGCGAAAGCTAAGC (((..((....))..))) were, in that order, -15.8 kcal/mol and 44.4 °C.
The like results for GCTCGGGGAAACCCGAAC (.(((((....))))).) were, in that order, -12.6 kcal/mol and 45.9 °C.
Consider GCTCGGGGAAACCTGAGC ((((.((....)).)))), for which, in data set [1], the folding enthalpy is -35.1 kcal/mol. The Tm in data set [2] came out at 59.3 °C.
The like results for GCTCGTCCGAAAGGAAGC (((..(((....)))))) were, in that order, -8.41 kcal/mol and 36.6 °C.
In the case of GCTCGTCGAAAGACTAGC (((.(((....))).))), in data set [1], the folding enthalpy was -39 kcal/mol. In addition, in data set [2], the Tm stood at 49 °C.
For GCTCTACGAAAGTACAGC (((.(((....))).))) the same measures were -21.5 kcal/mol and 35.5 °C.
The like results for GCTCTATCGAAAGATAGC (((..(((....)))))) were, in that order, -13.6 kcal/mol and 30.2 °C.
As to GCTCTCCGAAAGGAAAGC (((.(((....))).))), the folding enthalpy in data set [1] was -28.4 kcal/mol. Moreover, the Tm in data set [2] came out at 46.5 °C.
For the sequence GCTCTCCGAAAGGATAGC (((.(((....))).))), the folding enthalpy in data set [1] was -34.7 kcal/mol. Besides, the Tm in data set [2] was 49.1 °C.
As for GCTCTCGAAAGAGACAGC ((((((....)))..))), in data set [1], the folding enthalpy was -17.8 kcal/mol. For the same sequence, the Tm in data set [2] stood at 35.9 °C.
Take GCTCTCGAAAGAGCCAGC ((((((....)))..))): in data set [1], the folding enthalpy is -11.3 kcal/mol. Also, the Tm in data set [2] was found to be 37.5 °C.
For GCTCTCGAAAGAGTAGC ((((((....))).))), in data set [1], the folding enthalpy is -27.8 kcal/mol. For the same sequence, in data set [2], the Tm is 47.2 °C.
For GCTCTGCGAAAGCAACGC ((..(((....)))..)) the same measures were -9.7 kcal/mol and 31.8 °C.
The like results for GCTCTGCGAAAGCACAGC (((.(((....))).))) were, in that order, -25.6 kcal/mol and 38.6 °C.
The like results for GCTCTGCGAAAGCACGGC ((..(((....)))..)) were, in that order, -14.6 kcal/mol and 39.7 °C.
As for GCTCTGCGAAAGCAGTGC ((.((((....)))).)), the folding enthalpy in data set [1] is -16.7 kcal/mol. For the same sequence, the Tm in data set [2] was 62 °C.
As to GCTCTGCGAAAGCATCGC ((..(((....)))..)), the folding enthalpy in data set [1] was -16.3 kcal/mol. The Tm in data set [2] stood at 35.4 °C.
For GCTCTGCGAAAGCCCAGC (((..((....))..))) the same measures were -9.22 kcal/mol and 30.5 °C.
